{"data": "Measurements of several laboratories", "organism": "Pseudomonas aeruginosa", "read-out": "microbial growth", "note": "Protocols differ between the studies behind these lines."}
{"SMILES": "CCCCCCC/C=C/C(=O)N1C(=O)/C(=C(\\O)c2ccc(O)cc2)C(=O)C1CC(C)C (stereo not shown)", "strain": "PA01", "MIC": "> 200 µg/mL"}
{"SMILES": "CC(C)Oc1c(NC(=O)c2ccc(NC(=O)[C@H](CC(N)=O)NC(=O)c3ccc(NC(=O)c4ccc(N)cc4)cc3)cc2)ccc(C(=O)Nc2ccc(C(=O)O)cc2)c1O", "strain": "PA14", "MIC": "> 64 µg/mL"}
{"SMILES": "CC(C)CCNc1nc(Cl)c2c(c1O)C(=O)C1=C(O)[C@]3(O)C(=O)C(C(N)=O)=C(O)[C@@H](N(C)C)[C@@H]3C[C@@H]1C2.Cl.Cl.Cl", "technique": "broth dilution", "strain": "ATCC27853", "MIC": "> 32 µg/mL"}
{"SMILES": "COc1c(C)c(O)c(C)c(O)c1C(=O)/C=C/c1ccccc1", "technique": "broth dilution", "strain": "ATCC27853", "MIC": "1250 µg/mL"}
{"SMILES": "CN(C)CCCNc1nc(Cl)c2c(c1O)C(=O)C1=C(O)[C@]3(O)C(=O)C(C(N)=O)=C(O)[C@@H](N(C)C)[C@@H]3C[C@@H]1C2.Cl", "technique": "broth dilution", "strain": "ATCC27853", "MIC": "> 32 µg/mL"}
{"SMILES": "CN(C)[C@@H]1C(O)=C(C(N)=O)C(=O)[C@@]2(O)C(O)=C3C(=O)c4c(cc5ccc(CN6CC(F)(F)C6)cc5c4O)C[C@H]3C[C@@H]12", "technique": "broth dilution", "strain": "ATCC27853", "MIC": "32 µg/mL"}
{"SMILES": "CCCCCCC/C=C/C(=O)N1C(=O)/C(=C(\\O)CCCC)C(=O)C1CC(C)C (stereo not shown)", "strain": "PA01", "MIC": "> 200 µg/mL"}
{"SMILES": "Cc1ccc(C)n1-c1ccc(-c2n[nH]c(=S)[nH]2)cc1", "technique": "broth dilution", "strain": "ATCC10145", "time": "18 h", "MIC": "8 µg/mL"}
{"SMILES": "O=c1cc(-c2ccccc2)oc2cc(O)cc(O)c12", "technique": "broth dilution", "strain": "PAO1", "MIC": "128 µg/mL"}
{"SMILES": "O=C(Nc1ccc2c(c1)OC(F)(F)O2)Nc1ccc(Cl)c(C(F)(F)F)c1", "strain": "DSM19882", "MIC": "> 100 µM"}
{"SMILES": "O=C1C[C@@H](c2ccc(O)cc2)Oc2cc(O)cc(O)c21", "technique": "broth dilution", "strain": "PAO1", "MIC": "128 µg/mL"}
{"SMILES": "CN(Cc1ccc2cc3c(c(O)c2c1)C(=O)C1=C(O)[C@]2(O)C(=O)C(C(N)=O)=C(O)[C@@H](N(C)C)[C@@H]2C[C@@H]1C3)c1ccccc1", "technique": "broth dilution", "strain": "ATCC27853", "MIC": "32 µg/mL"}
{"SMILES": "CC1=NN(CNc2c(O)c(S(=O)(=O)O)cc3ccccc23)C(=O)C1=NNn1c(-c2ccccc2)nc2ccccc2c1=O", "technique": "broth dilution", "time": "24 h", "MIC": "41.8 µM"}
{"SMILES": "CC(C)Oc1c(NC(=O)c2ccc(NC(=O)[C@H](CC(N)=O)NC(=O)c3ccc(NC(=O)c4ccc(C#N)nc4)cc3)cc2)ccc(C(=O)Nc2ccc(C(=O)O)cc2)c1O", "strain": "PA14", "MIC": "> 64 µg/mL"}
{"SMILES": "Cc1ccc(C)n1-c1ccc(-c2nnc(S)s2)cc1", "technique": "broth dilution", "strain": "ATCC10145", "time": "18 h", "MIC": "2 µg/mL"}
{"SMILES": "CC(C)Oc1c(NC(=O)c2ccc(NC(=O)[C@H](CC(N)=O)NC(=O)c3ccc(NC(=O)c4ccc(C(F)(F)F)cc4)cc3)cc2)ccc(C(=O)Nc2ccc(C(=O)O)cc2)c1O", "strain": "PA14", "MIC": "> 64 µg/mL"}
{"SMILES": "CCCCCCC#Cc1cncc(-c2nnc(SCc3ccc([N+](=O)[O-])o3)n2C2CC2)c1", "MIC": "≥ 20 µg/mL"}
{"SMILES": "NC[C@H]1O[C@H](O[C@H]2[C@H](O)[C@@H](O[C@H]3O[C@H](CO)[C@@H](O)[C@H](N)[C@H]3O)[C@H](N)C[C@@H]2N)[C@H](N)C[C@@H]1O", "technique": "broth dilution", "strain": "CMCC10104", "MIC": "26.7 µM"}
{"SMILES": "CC(C)Oc1c(NC(=O)c2ccc(NC(=O)[C@H](CC(N)=O)NC(=O)c3cccc(-c4cccc(C#N)c4)c3)cc2)ccc(C(=O)Nc2ccc(C(=O)O)cc2)c1O", "strain": "PA14", "MIC": "> 64 µg/mL"}
{"SMILES": "Cc1ccc(C)n1-c1ccc(-c2nnc(-c3ccccc3Cl)[nH]2)cc1", "technique": "broth dilution", "strain": "ATCC10145", "time": "18 h", "MIC": "250 µg/mL"}
{"SMILES": "COc1c(C)c(OC(C)=O)c(C)c(OC(C)=O)c1C(=O)/C=C/c1ccccc1", "technique": "broth dilution", "strain": "ATCC27853", "MIC": "5000 µg/mL"}
{"SMILES": "COc1ncc(O)c2c1C[C@H]1C[C@H]3[C@H](N(C)C)C(O)=C(C(N)=O)C(=O)[C@@]3(O)C(O)=C1C2=O.Cl.Cl", "technique": "broth dilution", "strain": "ATCC27853", "MIC": "> 32 µg/mL"}
{"SMILES": "CC(C)Oc1c(NC(=O)c2ccc(NC(=O)[C@H](CC(N)=O)NC(=O)c3ccc(NC(=O)c4ccc5c(c4)COC5=O)cc3)cc2)ccc(C(=O)Nc2ccc(C(=O)O)cc2)c1O", "strain": "PA14", "MIC": "> 64 µg/mL"}
{"SMILES": "Cc1ccc(NCc2ccc(Oc3ccccn3)cc2)cc1", "MIC": "> 50 µg/mL"}
{"SMILES": "CNc1nc(Cl)c2c(c1O)C(=O)C1=C(O)[C@]3(O)C(=O)C(C(N)=O)=C(O)[C@@H](N(C)C)[C@@H]3C[C@@H]1C2.Cl.Cl.Cl", "technique": "broth dilution", "strain": "ATCC27853", "MIC": "8 µg/mL"}
{"SMILES": "CCCCCCCCCCCC(=O)Oc1c(C)c(O)c(C(=O)/C=C/c2ccccc2)c(OC)c1C", "technique": "broth dilution", "strain": "ATCC27853", "MIC": "5000 µg/mL"}
{"SMILES": "O=C1NN=C(N=Cc2ccc(O)cc2O)C1=NNn1c(-c2ccccc2)nc2ccccc2c1=O", "technique": "broth dilution", "time": "24 h", "MIC": "53.5 µM"}
{"SMILES": "Cn1cc(NC(=O)C(CC(N)=O)NC(=O)c2ccc(NC(=O)c3ccc(C#N)cc3)cc2)cc1-c1nc2ccc(C(=O)Nc3ccc(C(=O)O)cc3)c(O)c2[nH]1 (stereo not shown)", "strain": "PA14", "MIC": "> 64 µg/mL"}
{"SMILES": "NC1CCCCc2c1[nH]c1ccc(Br)cc21 (stereo not shown)", "technique": "broth dilution", "strain": "PAO1", "time": "18 h", "MIC": "128 µg/mL"}
{"SMILES": "CC(C)CC1NC(=O)C(C(=O)NC(C(=O)NC2C(=O)N3C2SC(C)(C)C3C(=O)O)c2ccccc2)=C1O (stereo not shown)", "MIC": "12.5 µg/mL"}
{"SMILES": "CC1=NN(CNc2ccc(C(=O)O)cc2)C(=O)C1=NNn1c(-c2ccccc2)nc2ccccc2c1=O", "technique": "broth dilution", "time": "24 h", "MIC": "50.5 µM"}
{"SMILES": "CN(C)[C@@H]1C(O)=C(C(N)=O)C(=O)[C@@]2(O)C(O)=C3C(=O)c4c(O)c(N)nc(F)c4C[C@H]3C[C@@H]12.Cl.Cl", "technique": "broth dilution", "strain": "ATCC27853", "MIC": "4 µg/mL"}
{"SMILES": "C[C@H]1COc2c(N3CCN(C)CC3)c(F)cc3c(=O)c(C(=O)O)cn1c23", "technique": "agar dilution", "strain": "PAO1", "MIC": "4 µg/mL"}
{"SMILES": "Clc1ccc(NCc2ccc(Oc3ccccn3)cc2)cc1", "MIC": "> 25 µg/mL"}
{"SMILES": "O=C(CCCCCCCCCC[P+](c1ccccc1)(c1ccccc1)c1ccccc1)Nc1cc(O)c(O)c(O)c1.[Br-]", "technique": "broth dilution", "strain": "ATCC27853", "time": "18 h", "MIC": "> 32 µg/mL"}
{"SMILES": "CC1(C)SC2C(NC(=O)C(NC(=O)C3=C(O)C(Cc4ccccc4)NC3=O)c3ccccc3)C(=O)N2C1C(=O)O (stereo not shown)", "MIC": "6.25 µg/mL"}
{"SMILES": "CN(C)[C@@H]1C(O)=C(C(N)=O)C(=O)[C@@]2(O)C(O)=C3C(=O)c4c(O)c(NC(=O)CNC(C)(C)C)nc(Cl)c4C[C@H]3C[C@@H]12.Cl.Cl.Cl", "technique": "broth dilution", "strain": "ATCC27853", "MIC": "> 32 µg/mL"}
{"SMILES": "O=C(O)c1cn(C2CC2)c2cc(N3CCNCC3)c(F)cc2c1=O", "technique": "broth dilution", "strain": "ATCC27853", "MIC": "16 µg/mL"}
{"SMILES": "CC(=O)Nc1ccc(C(=O)Nc2ccc(C(=O)N[C@@H](CC(N)=O)C(=O)Nc3ccc(C(=O)Nc4ccc(C(=O)Nc5ccc(C(=O)O)cc5)c(O)c4OC(C)C)cc3)cc2)cc1", "strain": "PA14", "MIC": "> 64 µg/mL"}
{"SMILES": "CN(C)[C@@H]1C(O)=C(C(N)=O)C(=O)[C@@]2(O)C(O)=C3C(=O)c4c(cc5ccc(CN6CCCC6)cc5c4O)C[C@H]3C[C@@H]12", "technique": "broth dilution", "strain": "ATCC27853", "MIC": "32 µg/mL"}
{"SMILES": "Cc1ccc2nc(-c3ccc([N+](=O)[O-])cc3)n(Cc3ccc(Cl)cc3)c2c1", "technique": "broth dilution", "strain": "ATCC27853", "MIC": "256 µg/mL"}
{"SMILES": "CC1(C)SC2C(NC(=O)C(NC(=O)C3=C(O)C4CCCN4C3=O)c3ccccc3)C(=O)N2C1C(=O)O (stereo not shown)", "MIC": "50 µg/mL"}
{"SMILES": "COc1c(C)c(OC)c(C(=O)/C=C/c2ccccc2)c(OC)c1C", "technique": "broth dilution", "strain": "ATCC27853", "MIC": "5000 µg/mL"}
{"SMILES": "CC(C)Oc1c(NC(=O)c2ccc(NC(=O)[C@H](CC(N)=O)NC(=O)c3ccc(NC(=O)c4ccc([N+](=O)[O-])c5cccnc45)cc3)cc2)ccc(C(=O)Nc2ccc(C(=O)O)cc2)c1O", "strain": "PA14", "MIC": "> 64 µg/mL"}
{"SMILES": "CCCCCCC/C=C/C(=O)N1C(=O)/C(=C(\\O)c2ccc(OCOCCOC)cc2)C(=O)C1CC(C)C (stereo not shown)", "strain": "PA01", "MIC": "> 200 µg/mL"}
{"SMILES": "O=C(Nc1ccc(S(=O)(=O)c2nccs2)cc1)c1cc(N=Nc2nccs2)ccc1O", "technique": "broth dilution", "MIC": "100 µg/mL"}
{"SMILES": "COc1cccc(NCc2ccc(Oc3ccccn3)cc2)c1", "MIC": "> 25 µg/mL"}
{"SMILES": "O=C(Cc1cc(O)c(O)c(O)c1)NCCCCCCCC[P+](c1ccccc1)(c1ccccc1)c1ccccc1.[Br-]", "technique": "broth dilution", "strain": "ATCC27853", "time": "18 h", "MIC": "> 32 µg/mL"}
{"SMILES": "O=[N+]([O-])c1ccc(-c2nc3cccc(O)c3[nH]2)o1", "technique": "broth dilution", "strain": "ATCC27853", "MIC": "> 64 µg/mL"}
